Source: ChEMBL document CHEMBL4028805, “Phenylthiazole Antibacterial Agents Targeting Cell Wall Synthesis Exhibit Potent Activity in Vitro and in Vivo against Vancomycin-Resistant Enterococci” (J Med Chem, 2017)
Converted amounts (≈) assume the structure as drawn. The source made the active and inactive calls.

How the values were obtained:
Escherichia coli [1] = assay: Antibacterial activity against Escherichia coli 1411 after 18 to 22 hrs in absence of colistin by broth microdilution method; type: functional
Method in brief: (§1)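 Broth microdilution per CLSI guidelines. Gram-negatives grown in TSB. Each strain tested alone and again with colistin at ¼ × MIC to permeabilize the outer membrane. Plates incubated at 37 °C for 18–22 h. MIC read as the lowest concentration showing no visible growth.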

Escherichia coli [2] = assay: Antibacterial activity against Escherichia coli 1411 harboring delta-acrAB after 18 to 22 hrs in absence of colistin by broth microdilution method; type: functional
Enterococcus faecium [3] = assay: Antibacterial activity against vancomycin-resistant Enterococcus faecium ATCC 700221 after 18 to 22 hrs in absence of colistin by broth microdilution method; type: functional
Enterococcus faecium [4] = assay: Antibacterial activity against Enterococcus faecium clinical isolates after 18 to 22 hrs by broth microdilution method; type: functional
Method in brief: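 Enterococcus faecium grown in BHI. MIC by CLSI broth microdilution, 37 °C for 18–22 h. Lowest concentration with no visible growth taken as MIC, reported as MIC50 across the isolates.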

Enterococcus faecium [5] = assay: Bactericidal activity against Vancomycin-resistant Enterococcus faecium clinical isolates after 18 to 22 hrs by broth microdilution method; type: functional
Method in brief: (§2)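 MBC follows the broth microdilution MIC. 5 μL aliquots spotted onto TSA (E. faecalis) or BHI agar (E. faecium), incubated 37 °C for 18–22 h. MBC is the concentration giving >99% reduction in bacterial count. MBC50 is the value for 50% of isolates.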

Enterococcus faecium [6] = assay: Bactericidal activity against Enterococcus faecium after 18 to 22 hrs by broth microdilution method; type: functional
Method in brief: (§3)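 MBC determined after the broth microdilution MIC. 5 μL aliquots plated onto TSA (E. faecalis) or BHI agar (E. faecium) and incubated at 37 °C for 18–22 h. MBC is the concentration giving >99% reduction in cell count, reported as MBC50.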

Enterococcus faecalis [7] = assay: Bactericidal activity against Enterococcus faecalis clinical isolates after 18 to 22 hrs by broth microdilution method; type: functional; method in brief: as §3
Enterococcus faecalis [8] = assay: Bactericidal activity against vancomycin-resistant Enterococcus faecalis clinical isolates after 18 to 22 hrs by broth microdilution method; type: functional; method in brief: as §2
Enterococcus faecalis [9] = assay: Bacteriostatic activity against vancomycin-resistant Enterococcus faecalis HM-201 assessed as reduction in CFU at 4 times MIC after 24 hrs; type: functional
Method in brief: (§4)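 Late-log cells diluted to ~5 × 10^6 CFU/mL and exposed in triplicate to 4 × MIC, in TSB (E. faecalis HM-201) or BHI (E. faecium ATCC 700221) at 37 °C. Sampled at 0, 2, 4, 6, 8, 10, 12 and 24 h, diluted serially in PBS and plated on TSA or BHI agar. CFU/mL counted after 18–22 h. DMSO served as negative control.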

Enterococcus faecium [10] = assay: Bacteriostatic activity against vancomycin-resistant Enterococcus faecium ATCC 700221 assessed as reduction in CFU at 4 times MIC after 24 hrs; type: functional; method in brief: as §4
Enterococcus faecium [11] = assay: Antibacterial activity against vancomycin-resistant Enterococcus faecium ATCC HM-968 assessed as ratio of MIC after and before 3 serial passages measured after 18 hrs by broth microdillution method; type: functional
Method in brief: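 Multi-step resistance selection: 0.5 McFarland suspension diluted 1:300 in BHI to a starting 1 × 10^5 CFU/mL. Broth microdilution MIC repeated for 14 passages over two weeks, each reseeded at ~5 × 10^5 CFU/mL from the sub-inhibitory well of the previous passage. Serial dilutions in triplicate, 37 °C for at least 18 h, MIC read visually. Resistance defined as a >4-fold MIC rise.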

Caenorhabditis elegans = assay: Toxicity in Caenorhabditis elegans AU37 assessed as worm survival at 20 ug/ml after 24 hrs by microscopic analysis; settings: caenorhabditis elegans, 24 h
Method in brief: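 Adult C. elegans AU37, 15–20 per well, exposed in triplicate to 10 or 20 μg/mL, with sterile water as negative control. Viability checked by microscopy. Result reported as percent viable worms after 24 h exposure.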

Enterococcus faecium [12] = assay: Ratio of MBC50 to MIC50 for Enterococcus faecium clinical isolates; type: functional
Method in brief: (§5)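 MIC by CLSI broth microdilution in TSB (E. faecalis) or BHI (E. faecium), 37 °C for 18–22 h, taken as the lowest concentration without visible growth. For MBC, 5 μL aliquots were spotted onto TSA (E. faecalis) or BHI agar (E. faecium) and incubated 37 °C for 18–22 h; MBC is the concentration giving >99% drop in count. MIC50/MBC50 cover 50% of isolates.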

Enterococcus faecalis [13] = assay: Ratio of MBC50 to MIC50 for Enterococcus faecalis clinical isolates; type: functional; method in brief: as §5
Enterococcus faecalis [14] = assay: Antibacterial activity against vancomycin-resistant Enterococcus faecalis ATCC 51299 after 14 serial passages measured after 18 hrs by broth microdillution method; type: functional
Method in brief: (§6)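 Multi-step selection over 14 passages in two weeks. McFarland 0.5 inoculum diluted 1:300 in TSB (E. faecalis) or BHI (E. faecium) to 1 × 10^5 CFU/mL. Each passage reinoculated at ~5 × 10^5 CFU/mL from the sub-inhibitory well of the previous plate. Compounds serially diluted in triplicate, incubated ≥18 h at 37 °C, MIC read visually. Resistance defined as >4-fold MIC rise.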

Acinetobacter baumannii [15] = assay: Antibacterial activity against Acinetobacter baumanii ATCC 19606 after 18 to 22 hrs in absence of colistin by broth microdilution method; type: functional; settings: ATCC 19606 = CIP 70.34 = JCM 6841; method in brief: as §1
Escherichia coli [16] = assay: Antibacterial activity against Escherichia coli O157:H7 ATCC 35150 after 18 to 22 hrs in absence of colistin by broth microdilution method; type: functional
Enterobacter cloacae [17] = assay: Antibacterial activity against Enterobacter cloacae BAA-1154 after 18 to 22 hrs in absence of colistin by broth microdilution method; type: functional
Klebsiella pneumoniae [18] = assay: Antibacterial activity against Klebsiella pneumoniae BAA-1706 after 18 to 22 hrs in absence of colistin by broth microdilution method; type: functional
Pseudomonas aeruginosa [19] = assay: Antibacterial activity against Pseudomonas aeruginosa ATCC 15442 after 18 to 22 hrs in absence of colistin by broth microdilution method; type: functional
Acinetobacter baumannii [20] = assay: Antibacterial activity against Acinetobacter baumanii ATCC 19606 after 18 to 22 hrs in presence of 1/4 times MIC colistin by broth microdilution method; type: functional; settings: ATCC 19606 = CIP 70.34 = JCM 6841; method in brief: as §1
Enterobacter cloacae [21] = assay: Antibacterial activity against Enterobacter cloacae BAA-1154 after 18 to 22 hrs in presence of 1/4 times MIC colistin by broth microdilution method; type: functional; method in brief: as §1
Klebsiella pneumoniae [22] = assay: Antibacterial activity against Klebsiella pneumoniae BAA-1706 after 18 to 22 hrs in presence of 1/4 times MIC colistin by broth microdilution method; type: functional; method in brief: as §1
Pseudomonas aeruginosa [23] = assay: Antibacterial activity against Pseudomonas aeruginosa ATCC 15442 after 18 to 22 hrs in presence of 1/4 times MIC colistin by broth microdilution method; type: functional; method in brief: as §1
Staphylococcus aureus = assay: Antibacterial against Methicillin-Resistant Staphylococcus aureus after 18 to 20 hrs by broth microdilution method; type: functional
Enterococcus faecalis [24] = assay: Antibacterial activity against Enterococcus faecalis clinical isolates after 18 to 22 hrs by broth microdilution method; type: functional
Method in brief: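 CLSI broth microdilution against panels of enterococcal isolates. E. faecalis grown in TSB, E. faecium in BHI, 37 °C for 18–22 h. MIC is the lowest concentration without visible growth. MIC50 is the value inhibiting 50% of isolates in each group.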

Enterococcus faecium [25] = assay: Bactericidal activity against vancomycin-resistant Enterococcus faecium ATCC 700221 at 4 times MIC after 2 hrs by time-kill assay; type: functional; method in brief: as §4
Enterococcus faecium [26] = assay: Bactericidal activity against vancomycin-resistant Enterococcus faecium ATCC 700221 at 4 times MIC after 24 hrs by time-kill assay; type: functional; method in brief: as §4
HRT-18 cell line [27] = assay: Cytotoxicity against human HRT18 cells assessed as reduction in cell viability up to 40 ug/ml after 2 hrs by MTS assay; type: cell-based; settings: hrt-18, 2 h
Method in brief: (§7)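 HRT-18 cells maintained in RPMI-1640 with 10% fetal horse serum at 37 °C, 5% CO2. Exposed to 5, 10, 20 or 40 μg/mL for 2 or 24 h, then MTS added and absorbance read at 490 nm. Viability expressed relative to untreated cells, n ≥ 3, one-way ANOVA with Dunnett's test.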

HRT-18 cell line [28] = assay: Cytotoxicity against human HRT18 cells assessed as reduction in cell viability at 20 ug/ml after 24 hrs by MTS assay; type: cell-based; settings: hrt-18, 24 h; method in brief: as §7
HRT-18 cell line [29] = assay: Cytotoxicity against human HRT18 cells assessed as reduction in cell viability at 40 ug/ml after 24 hrs by MTS assay; type: cell-based; settings: hrt-18, 24 h; method in brief: as §7
Enterococcus faecalis [30] = assay: Antibacterial activity against Enterococcus faecalis ATCC 31975 at 4 to 8 times MIC after 48 hrs by broth microdillution method; type: functional
Method in brief: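 Single-step resistance selection. Cultures of 5 × 10^8 to 5 × 10^10 CFU/mL spread on TSA containing compound at 2×, 4× or 8× MIC and incubated aerobically at 37 °C for 48 h. Colony MICs rechecked by broth microdilution. Frequency calculated as resistant colonies per inoculum.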

Enterococcus faecalis [31] = assay: Antibacterial activity against vancomycin-resistant Enterococcus faecalis ATCC 51299 assessed as ratio of MIC after and before 6 serial passages measured after 18 hrs by broth microdillution method; type: functional; method in brief: as §6
Enterococcus faecium [32] = assay: Antibacterial activity against vancomycin-resistant Enterococcus faecium ATCC HM-968 assessed as ratio of MIC after and before 11 serial passages measured after 18 hrs by broth microdillution method; type: functional; method in brief: as §6
Enterococcus faecalis [33] = assay: Antibacterial activity against vancomycin-resistant Enterococcus faecalis ATCC 51299 assessed as ratio of MIC after and before 11 serial passages measured after 18 hrs by broth microdillution method; type: functional; method in brief: as §6
Enterococcus faecalis [34] = assay: Synergistic antimicrobial activity against Enterococcus faecalis ATCC 49532 after 20 hrs in presence of ciprofloxacin by checkerboard assay; type: functional
Method in brief: (§8)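 Checkerboard in TSB with a starting inoculum of 1×10^5 CFU/mL. Compound and antibiotic diluted from 2× or 4× MIC along perpendicular axes. Incubated 20 h at 37 °C. ΣFIC calculated: ≤0.5 synergy, >0.5 to <2 additive, 2–4 indifference, >4 antagonism.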

Enterococcus faecalis [35] = assay: Synergistic antimicrobial activity against Enterococcus faecalis ATCC 49533 after 20 hrs in presence of ciprofloxacin by checkerboard assay; type: functional; method in brief: as §8
Enterococcus faecium [36] = assay: Ratio of MBC50 to MIC50 for vancomycin-resistant Enterococcus faecium ATCC 700221; type: functional

## CC(=O)NC[C@H]1CN(c2ccc(N3CCOCC3)c(F)c2)C(=O)O1 [LINEZOLID]
Escherichia coli [1]
  MIC: > 128 µg/mL
Escherichia coli [2]
  MIC: 8 µg/mL (≈ 23.7 µM)
Enterococcus faecium [3]
  MIC: 0.5 µg/mL (≈ 1.48 µM)
Enterococcus faecium [4]
  MIC50: 2 µg/mL (≈ 5.93 µM)
Enterococcus faecium [5]
  MBC50: 128 µg/mL (≈ 379 µM)
Enterococcus faecium [6]
  MBC50: 16 µg/mL (≈ 47.4 µM)
Enterococcus faecalis [7]
  MBC50: 64 µg/mL (≈ 190 µM)
Enterococcus faecalis [8]
  MBC50: 64 µg/mL (≈ 190 µM)
Enterococcus faecalis [9]
  Activity: Active
Enterococcus faecium [10]
  Activity: Active
Enterococcus faecium [11]
  Ratio: 1
Caenorhabditis elegans
  Activity: Non-Toxic
Enterococcus faecium [12]
  Ratio: >4
Enterococcus faecalis [13]
  Ratio: >4
Enterococcus faecalis [14]
  Activity: Active

## C/C(=N\NC(=N)N)c1sc(-c2ccc(-c3ccccc3)cc2)nc1C
Acinetobacter baumannii [15]
  MIC: 8 µg/mL (≈ 22.9 µM)
Escherichia coli [16]
  MIC: > 128 µg/mL
Enterobacter cloacae [17]
  MIC: > 128 µg/mL
Klebsiella pneumoniae [18]
  MIC: > 128 µg/mL
Pseudomonas aeruginosa [19]
  MIC: > 128 µg/mL
Escherichia coli [2]
  MIC: 4 µg/mL (≈ 11.4 µM)
Enterococcus faecium [3]
  MIC: 0.5 µg/mL (≈ 1.43 µM)
Acinetobacter baumannii [20]
  MIC: 1 µg/mL
Enterobacter cloacae [21]
  MIC: 1 µg/mL
Klebsiella pneumoniae [22]
  MIC: 2 µg/mL
Pseudomonas aeruginosa [23]
  MIC: 1 µg/mL
Staphylococcus aureus
  MIC: 1.3 to 5.6 µg/mL (≈ 3.72 to 16 µM)
Enterococcus faecium [4]
  MIC50: 8 µg/mL (≈ 22.9 µM)
Enterococcus faecalis [24]
  MIC50: 8 µg/mL (≈ 22.9 µM)
Enterococcus faecium [5]
  MBC50: 16 µg/mL (≈ 45.8 µM)
Enterococcus faecium [6]
  MBC50: 16 µg/mL (≈ 45.8 µM)
Enterococcus faecalis [7]
  MBC50: 16 µg/mL (≈ 45.8 µM)
Enterococcus faecium [25]
  Activity: Active
Enterococcus faecium [26]
  Activity: inactive
Enterococcus faecium [10]
  Activity: Active
HRT-18 cell line [27]
  Activity: Non-Toxic
HRT-18 cell line [28]
  Activity: Non-Toxic
HRT-18 cell line [29]
  Activity: Toxic
Enterococcus faecalis [30]
  Activity: Active
Enterococcus faecalis [31]
  Ratio: 1
Enterococcus faecium [32]
  Ratio: 1
Enterococcus faecalis [33]
  Ratio: 2
Enterococcus faecalis [34]
  fractional inhibitory concentration index (FICI): 0.63 - 1
Enterococcus faecalis [35]
  fractional inhibitory concentration index (FICI): 0.63 - 1
Enterococcus faecium [36]
  Ratio: >4
